Test [1] in a line: Growth inhibition of human HeLa cells after 72 hrs by trypan blue assay. Type of test: functional. In outline: (§1)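 Medium: HeLa in F-12 [HAM]; H460 and MSTO-211H in RPMI 1640 plus Hepes, pyruvate and glucose. All media contained 10% heat-inactivated FCS and antibiotics; 37°C, 5% CO2. 3–4 × 10^4 cells/well grew 24 h, then test agents were added at various concentrations for 72 h. Viability by trypan blue; GI50 = concentration giving 50% reduction in cell number vs control.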

A short description of test [2]: Growth inhibition of human H460 cells after 72 hrs by trypan blue assay. Format: functional. The following applies: NCI-H460, 72 h. In outline:
as §1

Test [3] in a line: Growth inhibition of human MSTO-211H cells after 72 hrs by trypan blue assay. Type of test: functional. In outline:
as §1

Test [4] in a line: Binding affinity to DNA (unknown origin) assessed as induction of negative LD signal at 260 nm at 1.2 x 10^-5 M by linear flow dichroism method. The conditions noted are these: in the assay text read “380 to 520 nm” for “260 nm”. The method, boiled down:
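Linear flow dichroism: aqueous DNA solutions at 1.9 × 10^-3 M in ETN buffer (10 mM TRIS, 1 mM EDTA, pH 7.0, 0.01 M NaCl); spectra recorded at 25°C at [drug]/[DNA] ratios of 0 and 0.08.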

The target in test [5] is T1, DNA topoisomerase 1 (Homo sapiens) (UniProt P11387).
T1 sequence (whole entry): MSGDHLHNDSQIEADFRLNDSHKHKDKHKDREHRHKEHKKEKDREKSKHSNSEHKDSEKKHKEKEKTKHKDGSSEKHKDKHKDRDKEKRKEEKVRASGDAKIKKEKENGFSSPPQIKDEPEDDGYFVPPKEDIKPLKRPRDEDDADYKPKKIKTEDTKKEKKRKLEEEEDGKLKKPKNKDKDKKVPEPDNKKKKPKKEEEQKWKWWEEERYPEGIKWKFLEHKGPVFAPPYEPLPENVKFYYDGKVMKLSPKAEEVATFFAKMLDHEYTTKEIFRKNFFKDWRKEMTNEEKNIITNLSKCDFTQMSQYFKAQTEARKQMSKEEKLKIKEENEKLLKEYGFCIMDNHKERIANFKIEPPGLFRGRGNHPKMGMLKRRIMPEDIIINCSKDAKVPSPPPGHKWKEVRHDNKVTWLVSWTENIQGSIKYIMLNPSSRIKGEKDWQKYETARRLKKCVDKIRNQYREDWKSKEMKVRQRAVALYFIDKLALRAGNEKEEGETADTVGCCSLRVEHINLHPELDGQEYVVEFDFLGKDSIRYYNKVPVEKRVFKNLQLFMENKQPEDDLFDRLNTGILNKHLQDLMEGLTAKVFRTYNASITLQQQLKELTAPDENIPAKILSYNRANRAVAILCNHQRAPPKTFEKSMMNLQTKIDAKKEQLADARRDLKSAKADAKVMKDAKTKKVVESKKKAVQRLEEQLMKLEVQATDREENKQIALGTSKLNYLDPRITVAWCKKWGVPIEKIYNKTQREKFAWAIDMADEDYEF
As to the kind of experiment: Poison activity at human recombinant topoisomerase 1 assessed as enzyme-supercoiled pBR322 DNA cleavable complex at 25 to 100 uM after 60 mins by agarose gel electrophoresis.

The target in test [6] is T1, DNA topoisomerase 1 (Homo sapiens). As to the kind of experiment: Inhibition of human recombinant topoisomerase 1 catalytic activity assessed as decrease in relaxation of supercoiled pBR322 DNA at 100 uM after 60 mins by agarose gel electrophoresis. In outline: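 Supercoiled pBR322 plasmid (0.25 µg) with 2U human recombinant topoisomerase I plus test compound, 60 min at 37 °C. Stopped with SDS stop buffer and proteinase K (50 µg/mL), a further 30 min at 37 °C. Run on 1% agarose; post-stained with ethidium bromide 1 µg/mL in TAE and imaged under UV.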

Test [7] has the same target. As to the kind of experiment: Poison activity at human recombinant topoisomerase 1 assessed as enzyme-supercoiled pBR322 DNA cleavable complex at 500 uM after 60 mins by agarose gel electrophoresis.

Activity calls are given as the source filed them. No cut-off for these calls is given here. Bounds are passed on as bounds.

Broadly, the GI50 is the concentration that inhibits growth by half. Low readings indicate greater sensitivity of the cells, high ones lower sensitivity of the cells.

Regarding `C=CC[C@@]12CCN[C@@H]1n1c3nc4ccc(OC)cc4cc3c(=O)c3cc(OC)cc2c31`, the GI50 came out at 16.6 µM in test [1], 18.6 µM in test [2] and 13.5 µM in test [3].
As for `C=CC[C@@]12CCN[C@@H]1n1c3nc4ccccc4cc3c(=O)c3cc(OC)cc2c31`, the GI50 came out at 30.7 µM in test [1], 32.2 µM in test [2] and 14.4 µM in test [3].
For `C=CC[C@@]12CCN(C)[C@@H]1n1c3nc4ccc(OC)cc4cc3c(=O)c3cc(OC)cc2c31`, in that order: 18.3 µM, 50 µM and 34.2 µM.
The corresponding values for `C=CC[C@@]12CCN(C(=O)OC(C)(C)C)[C@@H]1n1c3nc4ccc(O)c(CN(C)C)c4cc3c(=O)c3cccc2c31` are 35.2 µM, 17.8 µM and 22.8 µM.
The corresponding values for `C=CC[C@@]12CCN[C@@H]1n1c3nc4ccc(O)c(CN(C)C)c4cc3c(=O)c3cccc2c31` are 29.3 µM, 26.2 µM and 29.1 µM.
On to `C=CC[C@@]12CCN[C@@H]1n1c3nc4ccc(O)cc4cc3c(=O)c3cc(O)cc2c31`, for which the concentration for 50% growth inhibition (GI50) in test [1] is 15.3 µM; in test [2], 4.8 µM; in test [3], 7 µM.
The corresponding values for `CC[C@@]1(O)C(=O)OCc2c1cc1n(c2=O)Cc2cc3ccccc3nc2-1` [CAMPTOTHECIN] are 0.0054 µM, 0.002 µM and 0.0021 µM.
Turning to `COc1ccc2nc3c(cc2c1)c(=O)c1cccc2c1n3[C@H]1NCC[C@@]21CCO`, the result in test [4] and in test [5] was Active. Also, in test [6], the inhibition entry is “Active”. For the same compound, the results for the GI50 in test [1], in test [2] and in test [3] were 1.4 µM, 0.85 µM and 1.9 µM, respectively.
With `CN(C)Cc1c(O)ccc2nc3c(cc12)c(=O)c1cccc2c1n3[C@H]1N(C(=O)OC(C)(C)C)CC[C@@]21CCO`, the GI50 in test [1] is 13 µM; in test [2], 16.4 µM; in test [3] it was 20 µM.
For `C=CC[C@@]12CCN(C(=O)OC(C)(C)C)[C@@H]1n1c3nc4ccc(O)cc4cc3c(=O)c3cccc2c31`, in that order: 30.5 µM, 32.7 µM and 24.1 µM.
The corresponding values for `C=CC[C@@]12CCN[C@@H]1n1c3nc4ccc(O)cc4cc3c(=O)c3cccc2c31` are 19 µM, > 50 µM and 18.7 µM.
On to `C=CC[C@@]12CCN[C@@H]1n1c3nc4ccc(OC)cc4cc3c(=O)c3cccc2c31`, for which the outcome in test [4] and in test [7] was Active. Also, the inhibition entry in test [6] was “Active”. In addition, the GI50 was 14.8 µM in test [1], 8.9 µM in test [2] and 7.8 µM in test [3].
Take `CC(C)(C)OC(=O)N1CC[C@@]2(CCO)c3cccc4c(=O)c5cc6cc(O)ccc6nc5n(c34)[C@@H]12`: the GI50 in test [1] came to 13 µM; in test [2] it was 26.8 µM; in test [3], 13.7 µM.
For `C=CC[C@@]12CCN[C@@H]1n1c3nc4ccccc4cc3c(=O)c3cccc2c31`, in that order: 16.5 µM, 14.4 µM and 13 µM.

The record behind these values is ChEMBL document CHEMBL3872228, “A new scaffold of topoisomerase I inhibitors: Design, synthesis and biological evaluation” (2016).
